Where a chain is given by its changes, count along the chain named. “And” between values parts separate entries of the source, which are not always exact repeats. Equal entries are not always repeated.
Experiments:
K2P9.1 (TASK-3) = K2P9.1 (TASK-3) (Mus musculus, UniProt Q3LS21); test: Two-electrode voltage clamp in Xenopus oocytes, K2P9.1; type: cell-based, Murine
Summary of the method: (§1)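 Murine channel cDNAs in pGEMHE/pMO were expressed in Xenopus oocytes and recorded by two-electrode voltage clamp. Bath contained 2 mM [K+]o at pH 7.4. Currents were elicited by a −150 to 50 mV ramp from a −80 mV holding potential. Responses were normalized to basal channel activity and fit with a modified Hill equation (EC50, Imax/Imin, Hill coefficient H). Values are mean ± SD or SEM from ≥2 independent experiments.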

K2P2.1 (TREK-1)-3G = biological target: T1, K2P2.1 (TREK-1)-3G (Mus musculus, UniProt P97438); test: Two-electrode voltage clamp in Xenopus oocytes, 3G mutant; type: cell-based, Murine
T1 sequence (P97438 16-426): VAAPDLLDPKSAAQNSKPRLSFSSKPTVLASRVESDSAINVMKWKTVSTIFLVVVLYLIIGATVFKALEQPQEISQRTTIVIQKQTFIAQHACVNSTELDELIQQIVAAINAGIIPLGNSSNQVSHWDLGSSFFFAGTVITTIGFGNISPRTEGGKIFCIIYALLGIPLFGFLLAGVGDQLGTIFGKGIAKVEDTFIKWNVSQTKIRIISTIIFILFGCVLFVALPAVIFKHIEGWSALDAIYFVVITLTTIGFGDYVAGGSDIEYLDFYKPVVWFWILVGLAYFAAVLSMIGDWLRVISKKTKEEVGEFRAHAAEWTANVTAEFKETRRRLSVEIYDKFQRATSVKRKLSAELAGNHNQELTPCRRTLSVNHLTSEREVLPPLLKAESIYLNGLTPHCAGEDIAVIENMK

K2P4.1 (TRAAK) = biological target: T2, K2P4.1 (TRAAK) (Mus musculus, UniProt O88454); test: Two-electrode voltage clamp in Xenopus oocytes, K2P4.1; type: cell-based, Murine
T2 sequence (O88454 1-398): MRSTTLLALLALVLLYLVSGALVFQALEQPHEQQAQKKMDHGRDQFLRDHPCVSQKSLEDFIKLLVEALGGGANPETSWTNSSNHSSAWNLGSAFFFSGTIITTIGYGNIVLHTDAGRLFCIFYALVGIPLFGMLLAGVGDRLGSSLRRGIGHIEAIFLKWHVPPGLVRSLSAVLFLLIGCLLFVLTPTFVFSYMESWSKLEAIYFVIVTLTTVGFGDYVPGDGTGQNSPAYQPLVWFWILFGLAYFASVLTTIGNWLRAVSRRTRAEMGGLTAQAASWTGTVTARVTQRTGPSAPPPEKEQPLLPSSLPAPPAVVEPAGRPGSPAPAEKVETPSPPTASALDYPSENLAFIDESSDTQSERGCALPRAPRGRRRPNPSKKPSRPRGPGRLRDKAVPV
Summary of the method: as §1

K2P2.1 (TREK-1) [1] = biological target: T3, K2P2.1 (TREK-1) (Mus musculus, UniProt P97438); test: Whole cell patch clamp in HEK-293T cells, K2P2.1; type: cell-based, Murine
T3 sequence (P97438 1-411 isoform P97438-2): T1 sequence (P97438 16-426) with V1M

K2P2.1 (TREK-1) [2] = biological target: T3, K2P2.1 (TREK-1); test: Excised membrane patches; type: cell-based, Murine; conditions: 0 mV, 20 μM
K2P10.1 (TREK-2) = biological target: T4, K2P10.1 (TREK-2) (Mus musculus, UniProt Q8BUW1); test: Two-electrode voltage clamp in Xenopus oocytes, K2P10.1; type: cell-based, Murine
T4 sequence (Q8BUW1 1-535): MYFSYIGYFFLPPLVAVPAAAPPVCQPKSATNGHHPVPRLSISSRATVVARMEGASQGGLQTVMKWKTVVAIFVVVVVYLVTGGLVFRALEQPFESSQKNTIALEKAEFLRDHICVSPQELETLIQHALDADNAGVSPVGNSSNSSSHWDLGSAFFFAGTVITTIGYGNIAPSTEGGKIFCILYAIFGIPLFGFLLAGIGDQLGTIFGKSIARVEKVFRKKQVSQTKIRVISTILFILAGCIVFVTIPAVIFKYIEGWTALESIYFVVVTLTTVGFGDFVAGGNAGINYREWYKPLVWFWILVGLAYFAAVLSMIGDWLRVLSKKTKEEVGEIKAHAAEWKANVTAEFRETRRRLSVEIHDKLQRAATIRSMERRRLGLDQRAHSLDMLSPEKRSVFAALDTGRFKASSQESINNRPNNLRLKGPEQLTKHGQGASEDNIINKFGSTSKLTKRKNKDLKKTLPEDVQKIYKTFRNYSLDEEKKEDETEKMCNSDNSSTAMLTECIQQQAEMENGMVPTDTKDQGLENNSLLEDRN
Summary of the method: as §1

K2P2.1 (TREK-1) G137I = biological target: T5, K2P2.1 (TREK-1) G137I (Mus musculus, UniProt P97438, G152I); test: Two-electrode voltage clamp in Xenopus oocytes, G137I mutant; type: cell-based, Murine
T5 sequence (P97438 1-411 isoform P97438-2 G137I): T1 sequence (P97438 16-426) with V1M, G137I

K2P3.1 (TASK-1) = K2P3.1 (TASK-1) (Mus musculus, UniProt O35111); test: Two-electrode voltage clamp in Xenopus oocytes, K2P3.1; type: cell-based, Murine; conditions: at 100 μM compound
K2P3.1 (TASK-1), sequence (O35111 whole entry): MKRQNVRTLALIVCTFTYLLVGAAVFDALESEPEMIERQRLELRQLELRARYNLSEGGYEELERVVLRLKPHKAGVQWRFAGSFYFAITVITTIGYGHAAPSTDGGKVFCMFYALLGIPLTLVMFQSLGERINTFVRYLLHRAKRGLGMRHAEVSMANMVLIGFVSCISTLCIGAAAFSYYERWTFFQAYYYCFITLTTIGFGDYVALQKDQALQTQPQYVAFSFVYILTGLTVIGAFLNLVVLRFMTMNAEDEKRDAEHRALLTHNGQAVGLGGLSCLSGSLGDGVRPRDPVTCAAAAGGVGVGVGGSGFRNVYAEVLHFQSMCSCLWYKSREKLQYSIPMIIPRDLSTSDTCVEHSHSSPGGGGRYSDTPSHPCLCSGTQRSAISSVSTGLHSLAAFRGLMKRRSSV
Summary of the method: as §1

K2P5.1 (TASK-2) = biological target: T6, K2P5.1 (TASK-2) (Mus musculus, UniProt F6V9U5); test: Two-electrode voltage clamp in Xenopus oocytes, K2P5.1; type: cell-based, Murine; conditions: at 100 μM compound
T6 sequence (F6V9U5 1-502): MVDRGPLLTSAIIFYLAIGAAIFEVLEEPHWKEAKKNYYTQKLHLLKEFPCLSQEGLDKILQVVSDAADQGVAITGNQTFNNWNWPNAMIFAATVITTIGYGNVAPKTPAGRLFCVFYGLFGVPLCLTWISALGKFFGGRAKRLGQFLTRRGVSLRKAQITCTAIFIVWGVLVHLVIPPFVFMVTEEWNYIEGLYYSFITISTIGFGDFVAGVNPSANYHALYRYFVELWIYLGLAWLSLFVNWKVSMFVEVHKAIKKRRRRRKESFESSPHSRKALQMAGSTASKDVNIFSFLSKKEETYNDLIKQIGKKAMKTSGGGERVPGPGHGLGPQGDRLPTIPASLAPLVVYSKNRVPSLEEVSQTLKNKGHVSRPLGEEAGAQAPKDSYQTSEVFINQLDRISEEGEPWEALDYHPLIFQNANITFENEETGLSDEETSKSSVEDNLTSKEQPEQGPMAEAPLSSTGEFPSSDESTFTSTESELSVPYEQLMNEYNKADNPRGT
Summary of the method: as §1

K2P2.1 (TREK-1) W275S = biological target: T7, K2P2.1 (TREK-1) W275S (Mus musculus, UniProt P97438, W290S); test: Two-electrode voltage clamp in Xenopus oocytes, W275S mutant; type: cell-based, Murine
T7 sequence (P97438 1-411 isoform P97438-2 W275S): T1 sequence (P97438 16-426) with V1M, W275S
Summary of the method: as §1

Kv7.2 (KCNQ2) = Kv7.2 (KCNQ2) (Homo sapiens, UniProt O43526); test: Two-electrode voltage clamp in Xenopus oocytes, Kv7.2; type: cell-based; conditions: at 100 μM
Kv7.2 (KCNQ2), sequence (O43526 whole entry): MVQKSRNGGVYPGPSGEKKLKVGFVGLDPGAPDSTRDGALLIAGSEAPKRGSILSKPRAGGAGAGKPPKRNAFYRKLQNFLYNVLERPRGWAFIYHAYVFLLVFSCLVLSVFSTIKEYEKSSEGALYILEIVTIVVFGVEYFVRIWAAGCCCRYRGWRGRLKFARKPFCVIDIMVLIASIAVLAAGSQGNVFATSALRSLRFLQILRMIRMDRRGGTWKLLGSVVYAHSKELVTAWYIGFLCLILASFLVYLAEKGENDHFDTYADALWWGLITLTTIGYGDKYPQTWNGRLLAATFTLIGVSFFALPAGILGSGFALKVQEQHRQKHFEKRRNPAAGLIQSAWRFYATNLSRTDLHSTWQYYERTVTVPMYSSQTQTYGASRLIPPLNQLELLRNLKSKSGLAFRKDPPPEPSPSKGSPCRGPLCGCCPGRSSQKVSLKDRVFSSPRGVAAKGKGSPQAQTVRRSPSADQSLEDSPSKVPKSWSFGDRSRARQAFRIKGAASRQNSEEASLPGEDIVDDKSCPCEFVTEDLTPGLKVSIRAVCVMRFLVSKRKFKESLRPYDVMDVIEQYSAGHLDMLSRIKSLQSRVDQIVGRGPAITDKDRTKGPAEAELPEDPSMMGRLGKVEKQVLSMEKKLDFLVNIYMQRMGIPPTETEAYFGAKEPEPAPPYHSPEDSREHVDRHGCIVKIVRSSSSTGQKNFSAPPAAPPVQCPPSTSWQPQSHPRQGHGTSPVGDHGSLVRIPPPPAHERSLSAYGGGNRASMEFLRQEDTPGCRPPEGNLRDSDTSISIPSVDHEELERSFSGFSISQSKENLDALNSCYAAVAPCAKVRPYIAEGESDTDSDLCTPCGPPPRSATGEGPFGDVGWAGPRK

K2P18.1 (TRESK) = biological target: T8, K2P18.1 (TRESK) (Mus musculus, UniProt Q6VV64); test: Two-electrode voltage clamp in Xenopus oocytes, K2P18.1; type: cell-based, Murine; conditions: at 100 μM compound
T8 sequence (Q6VV64 1-394): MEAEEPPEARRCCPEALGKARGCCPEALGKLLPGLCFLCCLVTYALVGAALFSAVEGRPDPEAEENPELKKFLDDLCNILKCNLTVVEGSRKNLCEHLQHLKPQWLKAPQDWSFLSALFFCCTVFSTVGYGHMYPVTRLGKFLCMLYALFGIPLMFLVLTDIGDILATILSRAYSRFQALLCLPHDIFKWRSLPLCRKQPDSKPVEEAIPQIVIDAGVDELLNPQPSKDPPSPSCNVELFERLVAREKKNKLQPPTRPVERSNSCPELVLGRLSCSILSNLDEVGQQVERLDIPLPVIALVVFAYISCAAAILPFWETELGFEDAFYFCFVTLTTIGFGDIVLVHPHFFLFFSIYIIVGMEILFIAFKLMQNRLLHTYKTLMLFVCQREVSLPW
Summary of the method: as §1

K2P2.1 (TREK-1) [3] = biological target: T3, K2P2.1 (TREK-1); test: Two-electrode voltage clamp in Xenopus oocytes, K2P2.1; type: cell-based, Murine
K2P2.1 (TREK-1) [4] = conditions: at 1.6 mM; cited from earlier work
[5] = whole-cell, HEK-293T, 0 mV, 20 μM

K2P9.1 (TASK-3), sequence (Q3LS21 whole entry): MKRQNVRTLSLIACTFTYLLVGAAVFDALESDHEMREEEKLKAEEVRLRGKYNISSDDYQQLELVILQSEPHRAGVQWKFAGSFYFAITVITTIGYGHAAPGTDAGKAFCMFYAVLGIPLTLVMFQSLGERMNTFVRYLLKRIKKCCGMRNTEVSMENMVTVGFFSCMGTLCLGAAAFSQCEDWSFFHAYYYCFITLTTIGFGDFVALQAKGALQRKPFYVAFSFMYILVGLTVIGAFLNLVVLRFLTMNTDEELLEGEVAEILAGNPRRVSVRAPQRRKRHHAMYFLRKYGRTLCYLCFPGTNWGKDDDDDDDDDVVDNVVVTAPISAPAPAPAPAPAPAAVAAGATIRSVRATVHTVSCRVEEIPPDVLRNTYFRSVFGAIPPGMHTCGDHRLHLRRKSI

CC1(C)c2cc(Cl)ccc2N(CCc2nnn[nH]2)c2ccc(Cl)cc21 [ML67-33, 2,7-dichloro-9,9-dimethyl-10-[2-(1H-tetrazol-5-yl)-ethyl]-9,10-dihydro-acridine]
Emax (K2P9.1 (TASK-3); at 100 μM): 1.7 ± 0.3
Emax (fold) (K2P9.1 (TASK-3); at 150 μM): 2.1 ± 0.4 at 150 μM fold
EC50 (K2P2.1 (TREK-1)-3G): 49.4 ± 1.1 µM
H (cooperativity coefficient from the Hill equation) (K2P2.1 (TREK-1)-3G): 2.2 ± 0.4
H (cooperativity coefficient from the Hill equation) (K2P4.1 (TRAAK)): 1.8 ± 0.4
Emax (fold) (K2P4.1 (TRAAK); at 100 μM compound): 14.7 ± 1.12 fold and 14.7 ± 1.1 fold and 14.7 ± 1.1 ^d fold
Emax (fold) (K2P2.1 (TREK-1) [1]; HEK293 cells): 11.4 ± 1.1 fold
H (cooperativity coefficient from the Hill equation) (K2P2.1 (TREK-1) [1]; HEK293 cells): 2.3 ± 0.7
Emax (K2P2.1 (TREK-1) [1]; HEK cells, at 100 μM): 11.4 ± 1.1
half-maximal activation time (t1/2act) (K2P2.1 (TREK-1) [1]; [5]): 4.1 ± 0.5 s
time of return to baseline following washout (t1/2wash) (K2P2.1 (TREK-1) [1]; [5]): 3.9 ± 0.5 s
t1/2act (K2P2.1 (TREK-1) [2]; inside-out patch): 10.8 ± 1.3 s
t1/2wash (K2P2.1 (TREK-1) [2]; inside-out patch): 22.0 ± 5.1 s
t1/2act (K2P2.1 (TREK-1) [2]; outside-out patch): 4.6 ± 0.9 s
t1/2wash (K2P2.1 (TREK-1) [2]; outside-out patch): 3.1 ± 0.7 s
Emax (fold) (K2P10.1 (TREK-2)): 11.4 ± 1.8 fold
H (cooperativity coefficient from the Hill equation) (K2P10.1 (TREK-2)): 1.6 ± 0.6
Emax (K2P10.1 (TREK-2); at 100 μM): 11.4 ± 1.8
response to activation (in words) (K2P2.1 (TREK-1) G137I): completely resistant
Emax (fold) (K2P2.1 (TREK-1) G137I; at 150 μM): 0.9 ± 0.1 at 150 μM fold
Emax (fold) (K2P3.1 (TASK-1)): 1.1 ± 0.0 fold and 1.1 ± 0.1 ^d fold
Emax (fold) (K2P5.1 (TASK-2)): 2.0 ± 0.1 fold
Emax (fold) (K2P2.1 (TREK-1) W275S): 5.1 ± 0.6 fold
H (cooperativity coefficient from the Hill equation) (K2P2.1 (TREK-1) W275S): 1.6 ± 0.7
effect on Kv7.2 (KCNQ2) (in words) (Kv7.2 (KCNQ2)): no effect
Emax (fold) (K2P18.1 (TRESK)): 0.9 ± 0.1 fold and 0.9 ± 0.1 ^d fold
improved potency (fold) (K2P2.1 (TREK-1) [3]; EC50 compared to ML67-18): 5 fold
H (cooperativity coefficient from the Hill equation) (K2P2.1 (TREK-1) [3]; Xenopus oocytes): 3.6 ± 0.4
Emax (fold) (K2P2.1 (TREK-1) [3]; Xenopus oocytes, at 100 μM compound): 11.1 ± 0.4 fold
Emax (fold) (K2P2.1 (TREK-1) [3]; Xenopus oocytes, normalized to basal activity): 11.1 ± 0.4 fold and ~11 fold

ClC(Cl)Cl [chloroform]
reported activation (fold) (K2P2.1 (TREK-1) [4]): 5.5 fold

— article PMC3747594 (ACS Chemical Biology, 2013)
